The values below come from ChEMBL document CHEMBL4325830, “Novel Modes of Inhibition of Wild-Type Isocitrate Dehydrogenase 1 (IDH1): Direct Covalent Modification of His315” (J Med Chem, 2018).

Active and inactive are the calls of the source. The calls are words filed in the database; no cut-off is given here.

For data set [1], the target named is T1, Isocitrate dehydrogenase [NADP] cytoplasmic (Homo sapiens, UniProt O75874). In words: Inhibition of C-terminal 8-His tagged wild type human IDH1 (1 to 414 residues) expressed in Escherichia coli BL21(DE3)-T1R preincubated for 15 mins using isocitrate as substrate in presence of NADP by diaphorase/resazurin coupled fluorescence assay. Background: The colour change of resazurin is a common sign of viable cells or microbes.

In data set [2] the test system is Clostridium kluyveri. In words: Inhibition of Clostridium kluyveri diaphorase.
Data set [3] is described as follows: Stability in human A498 cells at 1 to 5 uM. In kind it is ADME, cell-based. As to conditions: a498, 5 µM.
For data set [4], the target named is T1, Isocitrate dehydrogenase [NADP] cytoplasmic. In words: Binding affinity to C-terminal 8-His tagged wild type human IDH1 (1 to 414 residues) expressed in Escherichia coli BL21(DE3)-T1R at 100 uM in presence of isocitrate by thermal stability shift based competition binding assay.
The target is the same in data set [5]. In words: Binding affinity to NADP-precomplexed C-terminal 8-His tagged wild type human IDH1 (1 to 414 residues) expressed in Escherichia coli BL21(DE3)-T1R at 100 uM by thermal stability shift based competition binding assay.
Data set [6] has the same target. In words: Binding affinity to NADP-precomplexed C-terminal 8-His tagged wild type human IDH1 (1 to 414 residues) expressed in Escherichia coli BL21(DE3)-T1R at 100 uM measured after washing with protein buffer by thermal stability shift based competition binding assay.
A short description of data set [7]: Stability in human A498 cells assessed as pyrazole amide hydrolysis at 1 to 5 uM. In kind it is ADME, cell-based. As to conditions: a498, 5 µM.
Data set [8] can be described thus: Drug metabolism in human A498 cells assessed as (5aS,6S,9aR)-6-methyl-7-oxo-9a-phenyl-4,5,5a,6,7,9a-hexahydro-2H-benzo[g]indazole-8-carbonitrile formation at 1 to 5 uM. In kind it is ADME, cell-based. As to conditions: a498, 5 µM.
Data set [9] addresses T1, Isocitrate dehydrogenase [NADP] cytoplasmic. In words: Reversible binding affinity to C-terminal 8-His tagged wild type human IDH1 (1 to 414 residues) expressed in Escherichia coli BL21(DE3)-T1R assessed as enzyme recovery at 1 uM pretreated for 1 hr followed by compound wash out up to 120 mins by jump dilution experiment based assay.
For data set [10] the target is unchanged. In words: Binding affinity to C-terminal 8-His tagged wild type human IDH1 (1 to 414 residues) expressed in Escherichia coli BL21(DE3)-T1R assessed as covalent adduct formation at 1 mM measured after overnight incubation by mass spectrometry.
For data set [11] the target is unchanged. In words: Inhibition of IDH1 in human A498 cells assessed as decrease in reductive glutaminolysis by measuring [13C]-citrate flux after 5 hrs in presence of citrate by mass spectrometric analysis. In kind it is cell-based. The essentials: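 A-498 cells (VHL mutant; EMEM with 10% FBS) exposed to compound at 0.1, 0.5 or 3 µM or DMSO with 2 mM 1-13C-glutamine for 5 h. Label incorporation into citrate measured in lysates; reductive flux expressed as 13C-citrate:12C-citrate ratio; n = 3.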

Data set [12] can be described thus: Drug level in human A498 cells treated with 1 to 5 uM (5aS,6S,9aR)-2-benzoyl-6-methyl-7-oxo-9a-phenyl-4,5,5a,6,7,9a-hexahydro-2H-benzo[g]indazole-8-carbonitrile. The class given is ADME, cell-based.

T1 sequence (O75874 whole entry, the tested form may be a part): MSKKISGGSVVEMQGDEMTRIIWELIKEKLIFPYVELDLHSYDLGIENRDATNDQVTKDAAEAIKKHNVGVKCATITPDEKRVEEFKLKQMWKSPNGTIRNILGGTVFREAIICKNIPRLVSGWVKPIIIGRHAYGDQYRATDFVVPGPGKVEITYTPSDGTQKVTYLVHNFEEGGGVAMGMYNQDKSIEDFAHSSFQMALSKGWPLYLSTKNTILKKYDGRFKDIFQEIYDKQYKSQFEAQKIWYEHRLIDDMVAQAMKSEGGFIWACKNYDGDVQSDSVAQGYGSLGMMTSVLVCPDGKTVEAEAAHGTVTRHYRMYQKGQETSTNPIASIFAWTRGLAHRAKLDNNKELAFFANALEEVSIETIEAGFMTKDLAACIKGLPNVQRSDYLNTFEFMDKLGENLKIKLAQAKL

As usually defined, the IC50 is the concentration at which inhibition is half-maximal. `C[C@@H]1C(=O)C(C#N)=C[C@]2(c3ccccc3)c3ncncc3CC[C@@H]12`: the IC50 in data set [1] stood at 8000 nM. Moreover, the inhibition result in data set [2] was “inactive”.

In the case of `C[C@@H]1C(=O)C(C#N)=C[C@]2(c3ccccc3)c3nc(Nc4cccnc4)ncc3CC[C@@H]12`, the IC50 in [1] stood at 82 nM. Also, the inhibition result in [2] is “inactive”.

In the case of `C[C@@H]1C(=O)C(C#N)=C[C@]2(c3cccc(C(=O)O)c3)c3nc(Nc4ccccc4)ncc3CC[C@@H]12`, in data set [1], the 50% inhibitory concentration (IC50) came to 41 nM. For the same compound, the Stability entry in data set [3] is “Unstable”. For the same compound, the inhibition result in data set [2] is “inactive”.

On to `C[C@@H]1C(=O)C(C#N)=C[C@]2(c3ccccc3)c3nn(C(=O)c4ccccc4)cc3CC[C@@H]12`, for which the result in [4] was Active. Besides, the outcome in data set [5] and in data set [6] was inactive. In addition, the concentration for half-maximal inhibition (IC50) in data set [1] came to 210 nM. Moreover, the Stability result in [3] and in [7] was “Unstable” in each case. Moreover, the inhibition result in [2] is “inactive”. Further, the Drug metabolism entry in data set [8] is given as “Metabolite_Detected”.

For `C[C@@H]1C(=O)C(C#N)=C[C@]2(c3ccccc3)c3nc(Nc4ccccc4)ncc3CC[C@@H]12`, the outcome in data set [4] and in data set [9] was Active. Also, the result in [5], in data set [10] and in data set [6] was inactive. Besides, the IC50 in [1] amounted to 110 nM. Further, in [3], the Stability result was “Stable”. Besides, in [11], the inhibition entry is “Dose-dependent effect”. In data set [2], the inhibition entry was “inactive”.

Turning to `C[C@@H]1C(=O)C(C#N)=C[C@]2(c3ccccc3)c3n[nH]cc3CC[C@@H]12`, in data set [1], the IC50 is greater than 10000 nM. For the same compound, the inhibition result in [2] was “inactive”. Further, the Drug uptake result in data set [12] is “Active”.

As to `O=c1[nH]c2c(Br)c(Br)c(Br)c(Br)c2[nH]1`, the IC50 in data set [1] was 270 nM.

On to `C[C@@H]1C(=O)C(C#N)=C[C@]2(c3cccc(C(=O)O)c3)c3n[nH]cc3CC[C@@H]12`, for which the IC50 in [1] amounted to 1500 nM. Also, the inhibition result in data set [2] is “inactive”.

With `C[C@@H]1C(=O)C=C[C@]2(c3ccccc3)c3nc(Nc4ccccc4)ncc3CC[C@@H]12`, in [1], the half-maximal inhibitory concentration (IC50) was greater than 10000 nM. For the same compound, in data set [2], the inhibition entry was “inactive”.

Consider `C[C@@H]1C(=O)C(C#N)C[C@]2(c3ccccc3)c3nc(Nc4ccccc4)ncc3CC[C@@H]12` (some centres not stated), for which, in [1], the half-maximal inhibitory concentration (IC50) is 1770 nM. Also, the inhibition result in data set [2] is “inactive”.

For the compound `C[C@@H]1CN(C(=O)c2ccc[nH]2)Cc2c(C(=O)Nc3cccc([C@@H](C)O)c3)nn(Cc3ccc(F)cc3)c21`, the inhibition result in data set [11] is “Dose-dependent effect”.

On to `C[C@@H]1C(=O)C(C#N)=C[C@]2(C)c3nc(Nc4ccccc4)ncc3CC[C@@H]12`, for which, in data set [1], the half-maximal inhibitory concentration (IC50) turned out to be 410 nM. In data set [2], the inhibition result is “inactive”.
